Measured values taken from ChEMBL document CHEMBL1287756, “Design and synthesis of an androgen receptor pure antagonist (CH5137291) for the treatment of castration-resistant prostate cancer” (Bioorg Med Chem, 2010).
pIC50: −log10 of the molar value. Calls of active or inactive are those of the source. The rule behind the calls is not given here.

How the values were obtained:
[1] = Metabolic stability in human liver microsomes assessed as compound remaining after 15 mins by LC-MS/MS analysis; type: ADME, Microsome; conditions: read-out: Stability
Method in brief: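 Human liver microsomes in phosphate buffer (pH 7.4) with NADPH added. Percent of parent compound remaining measured after 15 min.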

hERG (KCNH2) = hERG (KCNH2) (Homo sapiens, UniProt Q12809); assay: Inhibition of human ERG at 10 uM by whole cell patch-clamp technique
Method in brief: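 hERG current recorded by whole-cell patch clamp; one experiment run in duplicate.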

Mus musculus [2] = species on record: Mus musculus; assay: Antiandrogenic activity in castrated mouse assessed as reduction in wet weight gain of seminal vesicle; type: functional
Method in brief: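 Castrated mice, n = 4 or 5 per group; antiandrogenic activity read as change in seminal vesicle wet weight.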

[3] = target: T1, Androgen receptor (Homo sapiens) (UniProt P10275); conditions: HeLa
T1 sequence (whole entry): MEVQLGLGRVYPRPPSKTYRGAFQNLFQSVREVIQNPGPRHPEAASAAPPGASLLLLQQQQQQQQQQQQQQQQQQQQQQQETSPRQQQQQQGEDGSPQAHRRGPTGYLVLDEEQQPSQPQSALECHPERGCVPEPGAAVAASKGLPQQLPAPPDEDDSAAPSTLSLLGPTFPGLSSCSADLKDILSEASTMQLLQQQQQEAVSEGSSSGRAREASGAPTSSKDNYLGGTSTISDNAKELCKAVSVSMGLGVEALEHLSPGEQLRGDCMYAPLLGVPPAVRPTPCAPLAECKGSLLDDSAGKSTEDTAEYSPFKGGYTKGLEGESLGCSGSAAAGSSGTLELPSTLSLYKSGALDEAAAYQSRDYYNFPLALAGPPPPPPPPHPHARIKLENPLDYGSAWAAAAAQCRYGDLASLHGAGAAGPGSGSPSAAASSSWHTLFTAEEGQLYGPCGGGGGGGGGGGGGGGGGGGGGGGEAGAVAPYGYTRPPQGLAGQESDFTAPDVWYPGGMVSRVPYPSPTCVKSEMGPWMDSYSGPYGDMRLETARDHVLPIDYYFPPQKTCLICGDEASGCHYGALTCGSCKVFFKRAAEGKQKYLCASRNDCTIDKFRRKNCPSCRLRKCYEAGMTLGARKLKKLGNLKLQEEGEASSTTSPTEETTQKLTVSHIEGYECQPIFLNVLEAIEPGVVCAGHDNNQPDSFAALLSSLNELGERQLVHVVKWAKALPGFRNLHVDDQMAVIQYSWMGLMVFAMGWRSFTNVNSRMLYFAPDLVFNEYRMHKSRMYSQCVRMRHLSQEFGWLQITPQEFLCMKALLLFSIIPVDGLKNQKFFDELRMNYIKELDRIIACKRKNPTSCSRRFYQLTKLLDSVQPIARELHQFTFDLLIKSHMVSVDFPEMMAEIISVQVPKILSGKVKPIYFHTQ

[4] = Membrane permeability by PAMPA assay; type: ADME; conditions: read-out: permeability
LNCaP [5] = assay: Antitumor activity against human bicalutamide-resistant LNCAP cells xenografted in SCID mouse assessed as inhibition of tumor growth at 100 mg/kg, po qd for seven cycles of 5 days on, 2 days off; type: functional, organism-based; set-up: dose 100 mg/kg
Method in brief: (§1)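 LNCaP-BC2 cells (2 × 10^6) inoculated subcutaneously into castrated 6-week-old male SCID mice. Randomised at tumour size 90–400 mm3, n = 5 per group. Oral dosing once daily in 5% gum arabic at 10 mL/kg, seven cycles of 5 days on and 2 days off. Tumour size and plasma PSA measured after 17 days. PSA expressed as day 17 level relative to day 0 level.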

LNCaP [6] = assay: Antitumor activity against human bicalutamide-resistant LNCAP cells xenografted in SCID mouse assessed as inhibition of tumor growth at 10 mg/kg, po qd for seven cycles of 5 days on, 2 days off; type: functional, organism-based; set-up: dose 10 mg/kg; method in brief: as §1
Mus musculus [7] = assay: Inhibition of prostate specific antigen production in human bicalutamide-resistant LNCAP cells xenografted SCID mouse at 100 mg/kg, po qd for seven cycles of 5 days on and 2 days off measured on day 17; type: functional, organism-based; set-up: dose 100 mg/kg; method in brief: as §1
Mus musculus [8] = assay: Inhibition of prostate specific antigen production in human bicalutamide-resistant LNCAP cells xenografted SCID mouse at 10 mg/kg, po qd for seven cycles of 5 days on and 2 days off measured on day 17; type: functional, organism-based; set-up: dose 10 mg/kg; method in brief: as §1
Androgen receptor = target: T2, Androgen receptor (Homo sapiens, UniProt P10275); assay: Antagonist activity at human AR expressed in human HeLa cells co-transfected with MMTV-Luc-Hyg after 48 hrs by transient-luciferase reporter gene assay; type: functional, cell-based
T2 sequence (P10275 whole entry): T1 sequence (whole entry)

Canis familiaris = assay: Cardiotoxicity in anesthetized dog assessed as QT prolongation by electrocardiographic analysis; type: toxicity, organism-based, Canis lupus familiaris; conditions: in vivo
[9] = Metabolic stability in mouse liver microsomes assessed as compound remaining after 30 mins by LC-MS/MS analysis; type: ADME, Microsome; conditions: read-out: Stability
[10] = Metabolic stability in dog liver microsomes assessed as compound remaining after 30 mins by LC-MS/MS analysis; type: ADME, Canis lupus familiaris, Microsome; conditions: read-out: Stability
[11] = Metabolic stability in monkey liver microsomes assessed as compound remaining after 30 mins by LC-MS/MS analysis; type: ADME, Macaca mulatta, Microsome; conditions: rhesus monkey, read-out: Stability
[12] = Metabolic stability in human liver microsomes assessed as compound remaining after 30 mins by LC-MS/MS analysis; type: ADME, Microsome; conditions: read-out: Stability
[13] = Metabolic stability in rat liver microsomes assessed as compound remaining after 30 mins by LC-MS/MS analysis; type: ADME, Microsome; conditions: read-out: Stability

Sequence of hERG (KCNH2) (Q12809 whole entry): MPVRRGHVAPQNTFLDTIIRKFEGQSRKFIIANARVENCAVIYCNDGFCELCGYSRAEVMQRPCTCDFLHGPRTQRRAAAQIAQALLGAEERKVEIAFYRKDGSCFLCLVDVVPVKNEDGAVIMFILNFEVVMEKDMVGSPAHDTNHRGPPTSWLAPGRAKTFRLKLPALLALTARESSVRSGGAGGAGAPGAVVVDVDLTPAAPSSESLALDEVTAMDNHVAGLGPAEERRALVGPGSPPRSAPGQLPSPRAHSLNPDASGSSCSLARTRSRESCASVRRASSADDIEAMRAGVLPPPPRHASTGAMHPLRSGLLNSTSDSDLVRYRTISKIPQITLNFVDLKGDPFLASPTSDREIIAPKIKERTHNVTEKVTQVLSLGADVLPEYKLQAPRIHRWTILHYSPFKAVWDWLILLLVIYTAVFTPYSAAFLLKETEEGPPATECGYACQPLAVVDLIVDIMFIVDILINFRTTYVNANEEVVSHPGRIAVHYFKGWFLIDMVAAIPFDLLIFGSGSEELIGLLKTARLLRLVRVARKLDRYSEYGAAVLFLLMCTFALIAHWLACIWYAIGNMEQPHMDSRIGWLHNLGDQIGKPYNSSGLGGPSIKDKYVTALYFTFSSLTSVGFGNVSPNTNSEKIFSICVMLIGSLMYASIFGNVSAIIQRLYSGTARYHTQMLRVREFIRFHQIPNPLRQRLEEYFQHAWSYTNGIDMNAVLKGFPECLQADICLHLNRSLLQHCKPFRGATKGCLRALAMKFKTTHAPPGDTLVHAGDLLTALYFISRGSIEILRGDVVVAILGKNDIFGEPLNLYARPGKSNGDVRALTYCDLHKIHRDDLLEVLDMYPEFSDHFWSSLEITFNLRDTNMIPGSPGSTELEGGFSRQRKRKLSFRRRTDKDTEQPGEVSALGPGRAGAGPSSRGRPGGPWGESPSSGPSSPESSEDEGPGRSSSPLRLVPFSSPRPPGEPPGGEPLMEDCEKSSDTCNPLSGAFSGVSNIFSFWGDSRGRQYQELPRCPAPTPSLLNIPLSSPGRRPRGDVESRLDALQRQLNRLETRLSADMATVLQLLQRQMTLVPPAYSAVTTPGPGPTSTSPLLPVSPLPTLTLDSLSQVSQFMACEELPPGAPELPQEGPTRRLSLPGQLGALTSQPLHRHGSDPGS

| SMILES | remaining at 0.25 h [1] [%] | inhibition at 10 µM (hERG (KCNH2)) [%] | ED50 (Mus musculus [2]; Mus musculus, read-out: ED50) [mg/kg] | EC5 [3] [µM] | Papp [4] [×10⁻⁶ cm/s] | inhibition (LNCaP [5]) | inhibition (LNCaP [6]) | inhibition (Mus musculus [7]) | inhibition (Mus musculus [8]) | ED50 (Mus musculus [2]) [mg/kg] | pIC50 (Androgen receptor) | Activity (Canis familiaris) | remaining at 0.5 h [9] [%] | remaining at 0.5 h [10] [%] | remaining at 0.5 h [11] [%] | remaining at 0.5 h [12] [%] | remaining at 0.5 h [13] [%] |
| --- | --- | --- | --- | --- | --- | --- | --- | --- | --- | --- | --- | --- | --- | --- | --- | --- | --- |
| CC1(C)C(=O)N(c2ccc(C#N)c(Cl)c2)C(=S)N1c1cccc(S(N)(=O)=O)c1 | 100 | 58 | 84 | > 10 | 1.6 | – | – | – | – | – | – | – | – | – | – | – | – |
| CC(O)(CS(=O)(=O)c1ccc(F)cc1)C(=O)Nc1ccc(C#N)c(C(F)(F)F)c1 (configuration not stated) [BICALUTAMIDE] | 99 | 7.4 | – | – | – | inactive | inactive | inactive | inactive | 3 | – | – | – | – | – | – | – |
| CC1(C)C(=O)N(c2ccc(C#N)c(C(F)(F)F)c2)C(=S)N1c1cccc(S(N)(=O)=O)n1 | 94 | 10 | 7 | > 10 | 14 | Active | Active | Active | Active | – | 6.15 | Non-toxic | – | – | – | – | – |
| CC1(C)C(=O)N(c2ccc(C#N)c(Cl)c2)C(=S)N1CCCS(N)(=O)=O | 100 | 17 | 10 | > 10 | 25 | – | – | – | – | – | – | – | – | – | – | – | – |
| CC1(C)C(=O)N(c2ccc(C#N)c(C(F)(F)F)c2)C(=S)N1c1ccnc(S(N)(=O)=O)c1 | 97 | 0 | – | > 10 | 12 | – | – | – | – | – | 6.00 | – | – | – | – | – | – |
| CC1(C)C(=O)N(c2ccc(C#N)c(Cl)c2)C(=S)N1c1cncc(S(N)(=O)=O)c1 | 95 | 52 | – | > 10 | 13 | – | – | – | – | – | 5.70 | – | – | – | – | – | – |
| CC1(C)C(=O)N(c2ccc(C#N)c(C(F)(F)F)c2)C(=S)N1c1cncc(S(N)(=O)=O)c1 | 95 | 33 | 6 | > 10 | 14 | – | – | – | – | – | 6.00 | – | – | – | – | – | – |
| CC1(C)C(=O)N(c2ccc(C#N)c(C(F)(F)F)c2)C(=S)N1c1cccc(S(N)(=O)=O)c1 | 100 | 41 | 63 | > 10 | 8.1 | – | – | – | – | – | 6.52 | – | – | – | – | – | – |
| CC1(C)C(=O)N(c2ccc(C#N)c(C(F)(F)F)c2)C(=S)N1c1ccccc1 | 80 | – | – | 3 | 0.69 | – | – | – | – | – | 6.70 | – | – | – | – | – | – |
| CC1(C)NC(=S)N(c2ccc(C#N)c(C(F)(F)F)c2)C1=O | – | – | – | 0.001 | – | – | – | – | – | – | – | – | < 0.001 | < 0.001 | < 0.001 | < 0.001 | < 0.001 |
| CC1(C)NC(=S)N(c2ccc(C#N)c(Cl)c2)C1=O | – | – | – | 0.0002 | – | – | – | – | – | – | – | – | 0.038 | < 0.001 | 0.027 | 0.022 | 0.075 |
| CC1(C)C(=O)N(c2ccc(C#N)c(Cl)c2)C(=S)N1c1cccc(S(N)(=O)=O)n1 | 100 | 26 | 6 | > 10 | 1.3 | – | – | – | – | – | 6.22 | – | – | – | – | – | – |
